Reference: PMC3731570 (Cell Research, 2013)

How the values were obtained:
[1] = system: reconstructed ABA signaling pathway (PYR1+HAB1+SnRK2.6+ABF2), RD29b-luciferase reporter; assay: Protoplast transactivation assay; format: cell-based, Arabidopsis thaliana; conditions: snrk2.2/2.3/2.6 protoplasts transfected with PYR1, HAB1, SnRK2.6, ABF2; 5 μM AM1
Outline: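 Protoplasts came from 4-week-old pRD29b-LUC plants (snrk2.2/2.3/2.6 background) grown on soil pellets under 8-h light/16-h dark. They were transfected with PYR1, HAB1, SnRK2.6 and ABF2, or the same set without PYR1. Cells were treated with 5 µM test compound; DMSO control. RD29b-driven luciferase was measured.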

[2] = system: Arabidopsis seedlings transcriptome; assay: RNA-seq transcriptome profiling of seedlings; format: in vivo, Arabidopsis thaliana; conditions: 50 μM, FDR < 0.05
Outline: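 Ten-day-old Col-0 seedlings on half-strength MS were exposed for 6 h to 50 µM test compound or (+)-ABA, or 0.05% DMSO. Duplicate biological replicates were sequenced on Illumina HiSeq2000 (10 M reads/sample, mean length >49 bp). Fold-change versus DMSO was log2-transformed; Spearman correlations were computed between samples. Differential genes were called by SAM analysis.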

[3] = system: HAB1 PP2C with PYR/PYL receptors; assay: HAB1 phosphatase activity assay; format: biochemical, Arabidopsis thaliana; conditions: 10 μM; PYR1 and PYL1-10
[4] = Stability measurement under UV light; format: physicochemical; conditions: water exposed to UV light (8 W)
Outline: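 Test compound and ABA, each 100 µM in pure water, were exposed in aliquots to an 8 W UV lamp in a safety hood. Aliquots were withdrawn at set time points for LC-MS. Amounts were quantified from peak areas, and half-life was calculated from peak disappearance.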

[5] = system: Col-0 plants rosette leaves; assay: Water loss; format: in vivo, Arabidopsis thaliana; conditions: one-month-old Col-0 plants, 50 μM spray, compared with DMSO
Outline: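 Well-watered 4-week-old Col-0 plants on soil (8-h light/16-h dark) were sprayed with 50 µM test compound plus 0.02% Tween-20; DMSO control. Plants were returned to the chamber for 3 h. Equal-sized rosette leaves were then detached and weighed in air every 5 min for the first hour and every 10 min for the second. Loss is expressed as % of initial fresh weight; n = 4, standard error.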

[6] = system: Arabidopsis seeds (Col-0 and pyr1;pyl1;pyl4); assay: Seed germination assay; format: in vivo, Arabidopsis thaliana; conditions: 1 μM
Outline: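 Col-0 and pyr1;pyl1;pyl4 seeds were stratified 4 days, then sown on half-strength MS (1% sucrose) containing 1 µM test compound or (+)-ABA; DMSO control. Plates were kept at 22 °C under long day, 15 seeds per plate and 4 plates per chemical. Germination was defined as expanded green cotyledons and counted 4 days after triple-mutant germination; mean ± SD.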

[7] = system: ABA-induced stress-related genes; assay: Quantitative RT-PCR of ABA-induced genes in seedlings; format: in vivo, Arabidopsis thaliana; conditions: 50 μM, 6 h

- activation of RD29b-luciferase reporter [1]: efficiently activate
- half-life at 100 μM [4]: 24 min
SMILES: CC1=CC(=O)CC(C)(C)[C@@]1(O)/C=C/C(C)=C\C(=O)O [ABA, Abscisic acid]
- number of genes induced (up- or down-regulated) vs DMSO [2]: 4 529 genes
- receptor-mediated inhibition of HAB1 PP2C activity [3]: inhibited by all receptor subtypes tested
- water loss of rosette leaves [5]: decreased
- inhibition of seed germination ([6]; pyr1/pyl1/pyl4 triple mutant): completely abolished
- inhibition of seed germination ([6]; wild-type Col-0 seeds): inhibit germination
- activation of six ABA-inducible genes ([7]; pyr1/pyl1/pyl4 triple mutant plants): much reduced, but remained inducible
- activation of six ABA-inducible genes ([7]; wild-type plants): dramatically activated
